From PubChem BioAssay
LEDGF integ inh: blocks HIV-1 LEDGF/p75-dependent DNA integration. TR-FRET IN-LEDGF/p75 DNA integration, Eu/Cy5. inhibition, % at 3.7 µM. actives 0.64% (n = 370,000);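 active = inhibition above the screen-wide mean plus 3 SD, cut at about 13% in these data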;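 note: signal is the Cy5 over europium emission ratio at 671 and 618 nm; 0% = plate median of compound wells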
SIAE primary: inhibitors of human sialic acid acetylesterase SIAE; Q9HAT2; SIAE FP-Rh probe binding, fluorescence polarization; inhibition, % at 9.66 µM; actives 0.69% (n = 370,000); AID 1053197;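 active = inhibition above a cutoff: mean of compounds within the control limits plus 3 SD of those, cut at about 17% in these data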;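 note: 0% = plate median of compound wells and 100% = probe without SIAE protein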
TDP2 inh: blocks human TDP2 phosphodiesterase activity. actives 0.34% (n = 370,000). inhibition, % at 12.8 µM. recombinant TDP2, T5PNP hydrolysis, p-nitrophenol absorbance 415 nm;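 active = inhibition above the mean of all tested compounds plus 3 SD, set per campaign, cut at about 25% in these data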;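 note: 0% = DMSO with enzyme and 100% = buffer with substrate but no TDP2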
Target sequence (O95551 whole entry, looked up): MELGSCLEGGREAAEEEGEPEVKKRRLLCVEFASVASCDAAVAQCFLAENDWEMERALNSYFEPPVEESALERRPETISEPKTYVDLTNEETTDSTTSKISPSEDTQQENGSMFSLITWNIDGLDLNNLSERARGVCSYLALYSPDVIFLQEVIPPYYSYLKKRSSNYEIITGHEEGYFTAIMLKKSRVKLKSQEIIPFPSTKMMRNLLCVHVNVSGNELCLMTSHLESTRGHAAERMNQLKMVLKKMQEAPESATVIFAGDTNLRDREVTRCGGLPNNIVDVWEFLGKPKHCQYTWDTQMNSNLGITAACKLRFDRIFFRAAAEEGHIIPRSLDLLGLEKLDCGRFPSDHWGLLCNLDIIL
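Test system: human TDP2 enzyme; Input: 120 nM TDP2 per well; Buffer or medium: Mg2+-containing Tris-HCl buffer, pH 7.5; Reagent: 5 mM T5PNP; Dosing: 12.8 µM single point, 1% DMSO; Incubation: reaction 2 h, 37 °C; Detection: p-Nitrophenol epi absorbance; Read-out: % inhibition relative to enzyme-containing and enzyme-free wells; Replicates: single well per compound.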
MBD2 inh: inhibitors of human MBD2 binding to methylated oligonucleotide. Q9UBB5. TR-FRET. inhibition, % at 4.4 µM. actives 0.31% (n = 370,000). AID 686964; in the data active = inhibition above about 13%
UHRF1 MBD2 ctr: blocks human UHRF1 binding to methylated DNA | actives 0.75% (n = 370,000) | UHRF1 binding to methylated oligo, TR-FRET | Q96T88 | inhibition, % at 4.4 µM | AID 687016; in the data active = inhibition above about 21%;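 note: UHRF1 SRA domain binding a hemimethylated CpG hairpin DNA probe; 0% = median of test compound wells and 100% = reference inhibitor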
PRMT1 inh: inhibitors of human PRMT1; recombinant PRMT1, activity-based probe fluorescence polarization; actives 1.3% (n = 370,000); Q99873; AID 652257; inhibition, % at 2.79 µM;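 active = inhibition above about 21% made by adding two undisclosed values, limit read from the data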
SIAE confirm: human SIAE inhibition, confirmation; actives 13% (n = 2,300); SIAE FP-Rh activity-based probe, fluorescence polarization; inhibition, % at 9.66 µM; AID 1117263; shares compounds with SIAE primary;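 active = mean inhibition of the replicates above the hit cutoff set in the primary screen, cut at about 17% in these data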;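 note: 0% = SIAE with DMSO and probe and 100% = probe without SIAE; inhibitors lower polarization as more probe stays unbound to SIAE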
The depositor's hits bear a star; · = no result given; ! = not confirmed by another sample. A selection: hits, their analogues and other compounds. The true share with any hit is near 3.3%.

SMILES	LEDGF integ inh	SIAE primary	TDP2 inh	MBD2 inh	UHRF1 MBD2 ctr	PRMT1 inh	SIAE confirm
CCN(CC)CCCN(C(=O)c1ccc(F)cc1)c1nc(-c2ccc(OC)cc2)cs1	2	24*	-5	-2	0	-4	4
Cn1c2ccccc2c2cc(/C=N/NC(=O)c3ccc(N)cc3)ccc21	-1	24*	12	-7	-7	-3	-3
C=C1N(C)c2cc([N+](=O)[O-])c(N)cc2C1(C)C	1	18*	9	-23	-18	3	15
CN(C)c1ccc(NC(=O)c2cn(-c3ccccc3)nc2-c2cccs2)cc1	-3	25*	-5	0	0	3	19*
CN(CC(=O)Nc1cccc(F)c1)C(=O)c1cc(-c2ccco2)nc2ccccc12	6	15	9	10	18	15	·
CCOC(=O)C1=C(C)OC(N)=C(C#N)C1c1cc(SCC)oc1C (stereo not drawn)	3	19*	0	-7	-2	-1	-8
COc1ccc(Cn2ccc3ccc(-c4ccc5ccn(C(=O)C6CCC6)c5c4)cc32)cc1	7	-9	-10	-6	-2	-5	·
O=C(O)CN1C(=O)CSc2ccccc21	-3	3	6	-1	-1	0	·
C=CCN(CC#Cc1ccc(C)cc1)Cc1ccc(OC)cc1OC	-1	-4	1	0	1	-3	·
CCc1ccc(Nc2n[n+](-c3ccccc3)c(-c3ccc(C(=O)O)cc3)s2)cc1	3	-5	-2	3	-2	4	·
O=C(CCc1ccccc1-c1ccccc1CCNC(=O)c1ccc(F)c(F)c1)NCc1ccccc1	1	-1	3	-5	-2	-4	·
CC(C)CN1C(=O)C(=O)N(CC(=O)N(C)CC(=O)Nc2ccc(F)cc2)C1=O	0	20*	-2	-3	0	-5	3
Nn1c(SCc2cccc3ccccc23)nnc1-c1cc(-c2ccc(Cl)cc2)n[nH]1	-2	-3	2	3	1	1	·
CC1CCCN(c2nc3c(c(=O)[nH]c(=O)n3C)n2CCCc2ccccc2)C1 (stereo not drawn)	-2	18*	4	-1	-3	-3	5
CNC(=S)N/N=C/c1cc(Br)cc(Br)c1O	2	7	-4	1	-7	-1	·
CCN(Cc1cn(Cc2ccccc2)nn1)S(=O)(=O)c1ccccc1Br	6	-1	0	-7	-1	3	·
COc1ccc2c(c1)CCCN2C(=O)C1CCCN(S(=O)(=O)c2c(C(C)C)cc(C(C)C)cc2C(C)C)C1 (stereo not drawn)	3	10	14	7	1	0	·
O=S(=O)(c1ccc(F)cc1)N1CCC(c2nc3ccccc3[nH]2)CC1	-4	4	-1	0	-1	0	·
O=[N+]([O-])c1ccc(O)c(-c2nc(-c3ccccc3)c(-c3cccs3)[nH]2)c1	3	17*	3	-3	-1	-3	7
CC(=O)N1CCC2(CC1)C/C(=N\NC(=S)Nc1ccc(C)cc1)c1cc(O)ccc1O2	-2	26*	-6	-3	-2	2	-23
O=C(N/N=C\c1cc(Br)ccc1O)c1ccc(S(=O)(=O)N2CCCCC2)cc1	-5	32*	-4	-7	-3	0	39*
CCN(CC)CCn1c(SCC(=O)Nc2cccc(OC)c2)nc2c(sc3ccccc32)c1=O	-2	-3	0	1	-4	19	·
COc1cc(/C=C/c2ccc3c(Br)cc(Br)c(O)c3n2)ccc1O	1	28*	-8	-14	-9	-1	-5
Cc1cc(Cl)ccc1OCCCC(=O)NCCCn1ccnc1	-6	-1	1	2	0	4	·
CC(=O)c1c(C)[nH]c(C(=O)NCc2ccc(F)cc2)c1C	1	0	6	6	1	-1	·
SMILES	LEDGF integ inh	SIAE primary	TDP2 inh	MBD2 inh	UHRF1 MBD2 ctr	PRMT1 inh	SIAE confirm
CCN(c1nc(C)cc(OC)n1)S(=O)(=O)c1ccccc1	-3	18*	-13	-7	2	-1	4
O=C(c1cc(F)ccc1F)N1CCCC(c2nc(-c3cccs3)no2)C1 (stereo not drawn)	-1	-1	0	0	-2	3	·
COc1ccc2nc(C(c3ccc(C)cc3)n3c(-c4ccccc4Br)nc4ccccc43)[nH]c2c1 (stereo not drawn)	4	27*	-3	-2	-1	4	-3
Cc1ccc(CNC(=O)O[C@H]2CC[C@@]34CCCN3C(=O)CCC[C@H]4C2)o1	0	1	3	-1	-1	-3	·
CCNc1ccccc(-c2ccc3ccccc3n2)c1=O	3	11	5	-9	-5	2	·
COc1ccc(NC(=O)c2cc(-c3ccc(C)o3)nc3ccccc23)c(OC)c1	2	8	7	1	-2	6	·
Nn1c(SCC(=O)N2CCOCC2)nnc1-c1n[nH]c2c1CCC2	1	1	1	-4	-2	-4	·
COc1cc(-c2ccc(Nc3ccccc3C(=O)O)c(OC)c2)ccc1Nc1ccccc1C(=O)O	9	30*	3	8	22*	8	22*
Cc1ccc(/C=C/C(=O)OCC(=O)c2ccc3c(c2)NC(=O)CO3)o1	2	-1	-8	-5	-2	17	·
C[C@H]1COc2cccc(N3CCSCC3)c2S(=O)(=O)N1C	-4	-4	1	0	2	5	·
CCOc1ccc(CN2C(=O)c3ccccc3C2=O)cc1C(=O)N1CCC(C(N)=O)CC1	2	22*	9	-3	0	-4	5
CN(C)N1C(N)=C(C#N)C(c2ccccc2F)C2=C1CC(C)(C)CC2=O (stereo not drawn)	3	25*	0	-8	-5	-1	3
CN(C)C(=S)N=Nc1[nH]c2ccccc2c1O	-4	21*	9	-10	-9	1	-9
Oc1ccc(Nc2nc(-c3cccs3)cs2)cc1	2	20*	5	3	3	14	6
O=C(CSc1nnc(-c2cccc(F)c2)o1)NC1CCCC1	-4	20*	4	0	-4	4	-1
O=C1c2cccn2CC2Cc3ccccc3N12 (stereo not drawn)	2	-4	-6	3	3	0	·
CCOc1cc(-c2nc(-c3ccccc3)c(-c3cc([N+](=O)[O-])ccc3C)[nH]2)ccc1O	-2	24*	-3	3	1	3	6
